Experimental data as given in publication PMC4780262 (Bioorganic & medicinal chemistry, 2013).

Columns and labels:
EZH2 (PRC2 complex) = EZH2 (PRC2 complex) (Homo sapiens, UniProt Q15910); assay: HMT selectivity assay; type: biochemical
Method in brief: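 Triplicate, 1 h at room temperature. Guanidine HCl quench, then Flashplate CPM. 100% = no compound; 0% = no enzyme. IC50 over 100 nM–100 μM; Ki = IC50/2.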

SUV39H2 = SUV39H2 (Homo sapiens, UniProt Q9H5I1); assay: HMT selectivity assay; type: biochemical
Sequence of SUV39H2 (Q9H5I1 whole entry, species assumed): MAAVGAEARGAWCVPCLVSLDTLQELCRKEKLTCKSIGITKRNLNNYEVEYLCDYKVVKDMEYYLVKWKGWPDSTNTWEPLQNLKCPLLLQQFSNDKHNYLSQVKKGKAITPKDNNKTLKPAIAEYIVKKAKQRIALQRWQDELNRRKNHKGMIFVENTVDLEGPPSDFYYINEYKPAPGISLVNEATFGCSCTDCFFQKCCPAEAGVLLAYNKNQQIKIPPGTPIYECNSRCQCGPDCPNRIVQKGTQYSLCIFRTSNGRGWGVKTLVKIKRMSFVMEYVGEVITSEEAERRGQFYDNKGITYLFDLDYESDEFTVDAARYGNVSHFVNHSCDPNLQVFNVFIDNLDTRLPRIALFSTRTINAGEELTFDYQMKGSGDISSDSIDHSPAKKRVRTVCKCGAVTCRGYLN
Method in brief: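 Triplicate reactions, 1 h at room temperature. Quenched with 7.5 M guanidine HCl; read as Flashplate CPM. Normalised to no-compound and no-enzyme wells. IC50 from 100 nM–100 μM; Ki = IC50/2.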

EHMT2/G9a = target: T1, EHMT2/G9a (Homo sapiens, UniProt Q96KQ7); assay: HMT selectivity assay; type: biochemical
T1 sequence (Q96KQ7 1-1210): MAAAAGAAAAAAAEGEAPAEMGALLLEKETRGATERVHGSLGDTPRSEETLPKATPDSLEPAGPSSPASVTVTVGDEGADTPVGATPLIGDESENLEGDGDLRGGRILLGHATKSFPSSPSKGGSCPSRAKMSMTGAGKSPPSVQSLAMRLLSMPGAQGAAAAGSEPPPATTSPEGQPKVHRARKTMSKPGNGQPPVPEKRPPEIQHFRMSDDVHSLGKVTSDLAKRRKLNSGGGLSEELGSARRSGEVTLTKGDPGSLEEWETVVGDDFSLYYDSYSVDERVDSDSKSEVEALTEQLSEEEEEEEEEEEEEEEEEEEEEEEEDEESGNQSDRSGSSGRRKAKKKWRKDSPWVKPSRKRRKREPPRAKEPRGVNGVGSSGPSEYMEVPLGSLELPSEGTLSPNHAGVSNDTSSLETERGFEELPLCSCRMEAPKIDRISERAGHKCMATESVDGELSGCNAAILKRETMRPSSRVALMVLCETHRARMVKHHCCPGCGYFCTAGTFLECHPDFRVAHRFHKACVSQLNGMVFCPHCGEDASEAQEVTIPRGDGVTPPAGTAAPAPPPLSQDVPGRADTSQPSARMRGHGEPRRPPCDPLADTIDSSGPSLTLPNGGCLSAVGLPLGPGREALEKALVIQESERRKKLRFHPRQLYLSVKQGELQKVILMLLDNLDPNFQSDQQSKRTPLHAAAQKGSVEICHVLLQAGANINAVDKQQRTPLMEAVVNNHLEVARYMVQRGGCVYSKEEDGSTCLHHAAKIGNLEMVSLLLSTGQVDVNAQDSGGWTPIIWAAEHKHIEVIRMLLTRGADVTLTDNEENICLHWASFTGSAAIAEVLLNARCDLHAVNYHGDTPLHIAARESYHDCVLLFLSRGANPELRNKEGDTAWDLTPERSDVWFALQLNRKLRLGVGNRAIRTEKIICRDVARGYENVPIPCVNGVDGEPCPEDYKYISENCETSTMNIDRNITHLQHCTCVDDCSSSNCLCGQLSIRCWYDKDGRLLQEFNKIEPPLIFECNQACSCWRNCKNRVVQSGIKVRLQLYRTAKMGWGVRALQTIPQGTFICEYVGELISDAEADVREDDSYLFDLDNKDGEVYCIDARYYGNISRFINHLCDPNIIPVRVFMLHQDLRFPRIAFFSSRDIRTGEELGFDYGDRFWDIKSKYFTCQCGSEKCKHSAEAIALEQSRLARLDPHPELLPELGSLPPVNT
Method in brief: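 Triplicate reactions, 1 h, room temperature. Guanidine HCl stop; Flashplate SPA counts. Activity relative to no-compound (100%) and no-enzyme (0%). IC50 over 100 nM–100 μM; Ki = IC50/2.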

MLL1 complex = MLL1 complex (Homo sapiens, UniProt Q03164); assay: HMT selectivity assay; type: biochemical
Sequence of MLL1 complex (Q9UBL3 whole entry): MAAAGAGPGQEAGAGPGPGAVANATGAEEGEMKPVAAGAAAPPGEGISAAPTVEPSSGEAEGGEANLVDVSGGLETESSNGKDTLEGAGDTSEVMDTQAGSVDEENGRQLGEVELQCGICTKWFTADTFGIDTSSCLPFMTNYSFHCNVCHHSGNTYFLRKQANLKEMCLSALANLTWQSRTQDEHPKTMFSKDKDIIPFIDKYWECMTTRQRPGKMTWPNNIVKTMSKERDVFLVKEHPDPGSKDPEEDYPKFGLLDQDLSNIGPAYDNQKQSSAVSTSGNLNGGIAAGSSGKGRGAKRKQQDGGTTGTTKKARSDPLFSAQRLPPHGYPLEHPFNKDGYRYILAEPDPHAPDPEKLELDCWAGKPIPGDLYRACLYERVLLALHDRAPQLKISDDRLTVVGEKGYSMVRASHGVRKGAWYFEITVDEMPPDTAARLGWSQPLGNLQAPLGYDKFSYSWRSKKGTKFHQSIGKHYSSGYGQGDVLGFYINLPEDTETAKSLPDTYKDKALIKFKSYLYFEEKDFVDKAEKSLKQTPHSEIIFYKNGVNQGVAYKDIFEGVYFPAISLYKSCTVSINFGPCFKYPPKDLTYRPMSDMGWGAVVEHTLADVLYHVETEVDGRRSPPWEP
Sequence of MLL1 complex (Q03164 3745-3969): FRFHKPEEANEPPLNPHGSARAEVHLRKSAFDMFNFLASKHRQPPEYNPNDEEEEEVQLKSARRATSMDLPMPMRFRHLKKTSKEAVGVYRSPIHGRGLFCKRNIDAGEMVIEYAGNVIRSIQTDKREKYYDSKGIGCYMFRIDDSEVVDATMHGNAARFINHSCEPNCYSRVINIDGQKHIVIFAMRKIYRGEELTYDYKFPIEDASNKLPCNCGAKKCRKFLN
Sequence of MLL1 complex (Q15291 whole entry, further chain): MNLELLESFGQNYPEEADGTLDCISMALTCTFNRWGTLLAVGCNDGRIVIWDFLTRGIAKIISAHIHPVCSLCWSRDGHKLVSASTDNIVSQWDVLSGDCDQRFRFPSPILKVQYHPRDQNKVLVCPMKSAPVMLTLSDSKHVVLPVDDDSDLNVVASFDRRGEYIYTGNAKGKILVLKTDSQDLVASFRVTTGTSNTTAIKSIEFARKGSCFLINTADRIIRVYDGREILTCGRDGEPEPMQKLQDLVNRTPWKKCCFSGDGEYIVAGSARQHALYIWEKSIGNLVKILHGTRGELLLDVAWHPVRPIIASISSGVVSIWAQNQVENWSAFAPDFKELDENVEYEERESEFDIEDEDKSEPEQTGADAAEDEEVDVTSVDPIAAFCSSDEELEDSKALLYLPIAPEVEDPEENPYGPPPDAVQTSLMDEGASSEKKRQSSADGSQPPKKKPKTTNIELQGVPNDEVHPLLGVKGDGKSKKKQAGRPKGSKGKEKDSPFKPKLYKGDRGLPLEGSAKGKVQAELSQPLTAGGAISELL
Method in brief: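 Triplicate, 1 h at room temperature. Quenched with 7.5 M guanidine HCl; tritium read by Flashplate SPA. Normalised to no-compound and no-enzyme wells. IC50 from 100 nM–100 μM; Ki = IC50/2.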

SETD8 = target: T2, SETD8 (Homo sapiens, UniProt Q9NQR1); assay: HMT selectivity assay; type: biochemical
T2 sequence (Q9NQR1 1-393): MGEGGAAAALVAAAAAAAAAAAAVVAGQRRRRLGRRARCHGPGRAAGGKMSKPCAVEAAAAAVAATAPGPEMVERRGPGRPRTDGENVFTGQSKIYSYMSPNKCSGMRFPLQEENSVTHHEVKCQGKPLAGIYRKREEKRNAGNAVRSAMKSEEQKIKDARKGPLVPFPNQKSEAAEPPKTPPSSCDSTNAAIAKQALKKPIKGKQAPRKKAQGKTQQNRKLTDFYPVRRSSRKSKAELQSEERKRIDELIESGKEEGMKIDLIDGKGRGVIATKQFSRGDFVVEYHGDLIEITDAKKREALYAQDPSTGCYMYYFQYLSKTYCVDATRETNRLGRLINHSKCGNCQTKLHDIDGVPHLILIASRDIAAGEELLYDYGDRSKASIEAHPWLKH
Method in brief: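 Triplicate, 1 h at room temperature. Guanidine HCl stop; Flashplate SPA CPM. No compound = 100%, no enzyme = 0%. IC50 over 100 nM–100 μM; Ki = IC50/2.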

PRMT5-MEP50 = PRMT5-MEP50 (Homo sapiens, UniProt O14744); assay: HMT selectivity assay; type: biochemical
Sequence of PRMT5-MEP50 (O14744 whole entry, the tested form may be a part): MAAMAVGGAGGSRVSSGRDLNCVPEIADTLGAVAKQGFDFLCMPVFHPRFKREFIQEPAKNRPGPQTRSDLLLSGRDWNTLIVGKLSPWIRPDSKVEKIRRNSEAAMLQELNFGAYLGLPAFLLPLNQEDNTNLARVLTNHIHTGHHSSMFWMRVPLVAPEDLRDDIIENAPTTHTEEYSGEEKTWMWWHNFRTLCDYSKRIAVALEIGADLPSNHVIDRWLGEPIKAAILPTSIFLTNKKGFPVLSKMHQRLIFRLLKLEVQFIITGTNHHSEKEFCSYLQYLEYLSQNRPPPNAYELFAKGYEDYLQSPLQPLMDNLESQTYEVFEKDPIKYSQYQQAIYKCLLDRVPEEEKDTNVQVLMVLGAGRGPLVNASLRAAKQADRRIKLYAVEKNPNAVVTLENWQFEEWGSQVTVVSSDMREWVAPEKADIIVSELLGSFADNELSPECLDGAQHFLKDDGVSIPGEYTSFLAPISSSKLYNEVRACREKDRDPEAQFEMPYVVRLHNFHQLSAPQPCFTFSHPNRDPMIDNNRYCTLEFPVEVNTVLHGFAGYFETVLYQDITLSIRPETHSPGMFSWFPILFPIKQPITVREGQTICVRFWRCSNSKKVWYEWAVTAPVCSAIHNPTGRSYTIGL
Sequence of PRMT5-MEP50 (Q9BQA1 whole entry partner, the tested form may be a part): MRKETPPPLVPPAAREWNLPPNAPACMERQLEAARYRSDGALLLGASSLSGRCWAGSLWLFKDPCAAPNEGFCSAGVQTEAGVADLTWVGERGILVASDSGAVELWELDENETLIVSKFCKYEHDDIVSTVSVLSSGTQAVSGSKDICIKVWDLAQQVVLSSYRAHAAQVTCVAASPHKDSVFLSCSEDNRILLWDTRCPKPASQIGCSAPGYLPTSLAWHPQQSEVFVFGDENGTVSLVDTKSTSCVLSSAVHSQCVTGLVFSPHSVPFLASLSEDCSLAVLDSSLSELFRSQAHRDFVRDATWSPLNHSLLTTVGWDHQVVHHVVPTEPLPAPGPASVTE

haspin catalytic domain = target: T3, haspin catalytic domain (Homo sapiens, UniProt Q8TF76); assay: Differential scanning fluorimetry on haspin catalytic domain; type: binding; conditions: 10 μM compound
T3 sequence (Q8TF76 484-798 limits assumed): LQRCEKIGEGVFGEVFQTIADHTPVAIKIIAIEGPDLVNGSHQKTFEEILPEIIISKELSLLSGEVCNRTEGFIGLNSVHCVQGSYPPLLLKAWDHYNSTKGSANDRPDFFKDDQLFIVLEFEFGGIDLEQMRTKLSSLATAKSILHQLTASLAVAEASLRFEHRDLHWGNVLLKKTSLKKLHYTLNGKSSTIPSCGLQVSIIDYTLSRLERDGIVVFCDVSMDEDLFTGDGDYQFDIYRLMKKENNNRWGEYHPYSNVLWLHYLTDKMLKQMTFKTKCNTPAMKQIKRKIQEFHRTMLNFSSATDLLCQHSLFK

PRMT3 = PRMT3 (Homo sapiens, UniProt O60678); assay: HMT selectivity assay; type: biochemical
Sequence of PRMT3 (O60678 whole entry, species assumed): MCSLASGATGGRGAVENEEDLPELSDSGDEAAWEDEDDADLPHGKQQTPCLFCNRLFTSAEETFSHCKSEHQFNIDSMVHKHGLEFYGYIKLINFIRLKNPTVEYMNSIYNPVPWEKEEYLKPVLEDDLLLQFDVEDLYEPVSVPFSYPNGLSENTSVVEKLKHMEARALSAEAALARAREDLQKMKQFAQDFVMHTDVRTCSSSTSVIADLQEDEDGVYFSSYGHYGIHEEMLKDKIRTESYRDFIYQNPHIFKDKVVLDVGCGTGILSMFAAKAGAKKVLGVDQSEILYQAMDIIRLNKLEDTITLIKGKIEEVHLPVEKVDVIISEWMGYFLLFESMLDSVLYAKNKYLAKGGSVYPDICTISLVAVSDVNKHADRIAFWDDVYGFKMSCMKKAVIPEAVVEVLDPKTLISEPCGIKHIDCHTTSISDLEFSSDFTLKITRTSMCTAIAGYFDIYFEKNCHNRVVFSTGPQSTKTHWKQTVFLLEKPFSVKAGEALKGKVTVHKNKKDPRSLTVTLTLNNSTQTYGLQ

EHMT1/GLP = target: T4, EHMT1/GLP (Homo sapiens, UniProt Q9H9B1); assay: HMT selectivity assay; type: biochemical
T4 sequence (Q9H9B1 1-1298): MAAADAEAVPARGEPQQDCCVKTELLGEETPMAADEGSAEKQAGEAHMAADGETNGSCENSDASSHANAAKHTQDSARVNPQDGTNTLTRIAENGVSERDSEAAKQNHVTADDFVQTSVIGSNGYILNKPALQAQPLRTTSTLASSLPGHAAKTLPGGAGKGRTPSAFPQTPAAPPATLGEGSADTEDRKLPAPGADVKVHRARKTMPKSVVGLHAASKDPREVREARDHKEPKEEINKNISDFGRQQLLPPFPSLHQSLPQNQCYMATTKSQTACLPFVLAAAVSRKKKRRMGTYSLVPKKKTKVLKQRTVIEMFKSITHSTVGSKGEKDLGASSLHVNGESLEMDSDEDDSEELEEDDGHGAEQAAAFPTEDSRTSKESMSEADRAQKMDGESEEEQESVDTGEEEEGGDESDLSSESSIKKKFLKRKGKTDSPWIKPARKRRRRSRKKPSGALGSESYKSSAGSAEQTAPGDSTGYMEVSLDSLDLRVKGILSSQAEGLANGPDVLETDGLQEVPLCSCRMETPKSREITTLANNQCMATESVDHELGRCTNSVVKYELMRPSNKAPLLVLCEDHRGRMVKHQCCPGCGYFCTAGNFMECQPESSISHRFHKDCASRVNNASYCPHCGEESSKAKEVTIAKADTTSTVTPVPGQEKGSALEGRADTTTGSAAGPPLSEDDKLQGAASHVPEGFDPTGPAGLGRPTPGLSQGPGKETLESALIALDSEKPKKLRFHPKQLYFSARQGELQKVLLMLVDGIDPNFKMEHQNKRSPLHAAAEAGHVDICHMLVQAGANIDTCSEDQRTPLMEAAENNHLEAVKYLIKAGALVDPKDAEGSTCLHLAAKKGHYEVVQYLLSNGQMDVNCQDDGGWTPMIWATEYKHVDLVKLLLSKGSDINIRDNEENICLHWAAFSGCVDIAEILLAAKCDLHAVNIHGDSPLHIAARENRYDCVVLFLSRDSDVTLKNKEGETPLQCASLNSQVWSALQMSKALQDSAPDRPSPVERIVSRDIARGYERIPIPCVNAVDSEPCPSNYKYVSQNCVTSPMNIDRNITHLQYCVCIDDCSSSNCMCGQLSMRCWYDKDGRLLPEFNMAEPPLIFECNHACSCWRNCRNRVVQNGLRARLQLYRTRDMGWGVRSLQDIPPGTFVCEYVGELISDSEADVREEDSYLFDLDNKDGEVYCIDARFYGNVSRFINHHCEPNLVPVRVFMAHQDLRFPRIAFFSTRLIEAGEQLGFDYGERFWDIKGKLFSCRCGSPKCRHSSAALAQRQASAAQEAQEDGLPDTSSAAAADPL
Method in brief: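 Stopped with 7.5 M guanidine HCl, then Flashplate CPM. No compound = 100%, no enzyme = 0%. IC50 from 100 nM–100 μM; Ki = IC50/2.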

SETD7 = target: T5, SETD7 (Homo sapiens, UniProt Q8WTS6); assay: HMT selectivity assay; type: biochemical
T5 sequence (Q8WTS6 1-366): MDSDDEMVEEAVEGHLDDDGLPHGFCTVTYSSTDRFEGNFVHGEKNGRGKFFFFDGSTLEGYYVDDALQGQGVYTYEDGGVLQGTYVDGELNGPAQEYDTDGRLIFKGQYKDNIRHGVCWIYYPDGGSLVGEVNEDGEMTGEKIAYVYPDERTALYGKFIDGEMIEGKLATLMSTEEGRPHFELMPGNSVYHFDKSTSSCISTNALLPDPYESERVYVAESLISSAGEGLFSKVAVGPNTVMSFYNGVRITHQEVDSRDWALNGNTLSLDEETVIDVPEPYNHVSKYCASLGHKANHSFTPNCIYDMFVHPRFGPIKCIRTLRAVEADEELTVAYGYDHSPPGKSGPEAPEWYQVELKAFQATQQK
Method in brief: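 Triplicate, room temperature, 1 h. Stopped with 7.5 M guanidine HCl; Flashplate CPM. Normalised to no-compound and no-enzyme controls. IC50 from 100 nM–100 μM; Ki = IC50/2.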

activity against EZH2 (present in the PRC2 complex) (EZH2 (PRC2 complex)): inactive
Ki (EZH2 (PRC2 complex); PRC2, compound 100 nM to 100 μM, SAM = Km): No inhibition
activity against SUV39H2 (SUV39H2): inactive
Ki (SUV39H2; SUV39H2, compound 100 nM to 100 μM, SAM = Km): No inhibition
activity against EHMT2/G9a (EHMT2/G9a): inactive
Ki (EHMT2/G9a; G9a, compound 100 nM to 100 μM, SAM = Km): No inhibition
activity against MLL (MLL1 complex): inactive
Ki (MLL1 complex; MLL, compound 100 nM to 100 μM, SAM = Km): No inhibition
activity against SETD8 (SETD8): inactive
Ki (SETD8; SETD8, compound 100 nM to 100 μM, SAM = Km): No inhibition
IC50 (PRMT5-MEP50): 2 µM
times less active against PRMT5 than DOT1L (PRMT5-MEP50; IC50 ratio versus DOT1L): about 25
binding to the haspin catalytic domain by differential scanning fluorimetry (haspin catalytic domain): no binding
IC50 (PRMT3): 2 µM
times less active against PRMT3 than DOT1L (PRMT3; IC50 ratio versus DOT1L): about 25
activity against EHMT1/GLP (EHMT1/GLP): inactive
Ki (EHMT1/GLP; EHMT1, compound 100 nM to 100 μM, SAM = Km): No inhibition
activity against SETD7 (SETD7): inactive
Ki (SETD7; SETD7, compound 100 nM to 100 μM, SAM = Km): No inhibition
SMILES: Nc1ncnc2c1c(Br)cn2[C@@H]1O[C@H](CSCC[C@H](N)C(=O)O)[C@@H](O)[C@H]1O [BrSAH, N7-Bromo-deaza-S-adenosyl-L-homocysteine]
